High-throughput results as filed in PubChem BioAssay.
Calb biofilm kill – mixture kills Candida albicans biofilm cells | C. albicans biofilm persisters + clotrimazole, fluorescence viability; primary screen in compound mixtures of four per well | AID 1242 | actives 0.02% (n = 120,000) | inhibition, % at 7.6 µM;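 active = inhibition above 30.3% in the primary screen of four-compound pools, then above 30% when the compound was retested; inconclusive = passed the primary limit but could not be retested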;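 note: compounds exposed to preformed 24 h biofilms for 48 h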
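Test system: C. albicans CAF4-2 wild-type biofilms; buffer or medium: RPMI/MOPS medium, pH 7.0; schedule: 24 h biofilm formation, then 48 h compound exposure, 37 °C; detection: Alamar Blue fluorescence; measure: percent inhibition of biofilm viability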
ROMK primary – modulates human ROMK potassium channel activity; Tet-inducible ROMK, thallium flux fluorescence; actives lie on both sides; B-score at 10 µM; actives 2% (n = 130,000); AID 1918;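 active = signal ratio slope over the read window, or its plate-corrected B-score, at least 3 SD from the plate mean, either direction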;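 note: B-score of the F/F0 ratio slope over 7 to 12 s after thallium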
Target sequence (P48048 whole entry, looked up): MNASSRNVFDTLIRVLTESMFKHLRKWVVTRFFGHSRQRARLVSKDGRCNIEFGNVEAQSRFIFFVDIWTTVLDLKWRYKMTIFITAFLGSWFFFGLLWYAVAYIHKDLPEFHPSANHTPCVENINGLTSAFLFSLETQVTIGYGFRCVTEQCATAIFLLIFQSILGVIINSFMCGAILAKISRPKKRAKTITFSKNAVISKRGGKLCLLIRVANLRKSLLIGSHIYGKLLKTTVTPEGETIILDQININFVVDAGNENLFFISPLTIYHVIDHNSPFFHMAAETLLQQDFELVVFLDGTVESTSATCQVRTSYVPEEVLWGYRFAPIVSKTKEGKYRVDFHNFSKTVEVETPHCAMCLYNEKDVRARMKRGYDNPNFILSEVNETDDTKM
ROMK hit retest – confirmation of human ROMK potassium channel modulators. shares compounds with ROMK primary. ROMK thallium flux, fluorescence ratio; stronger effect = lower value. normalized thallium flux (F/F0 slope) at 10 µM. actives 54% (n = 3,000). AID 1917;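 active = Flux at 10 µM at least 3 SD below or above vehicle control mean in one or both replicates; inconclusive = no clear call, values can overlap the other calls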
Each line names hits and unclear results; the compound was inactive in the other large screens (follow-up assays come after a bar, where shown). The sample as a whole holds a higher share of hits than the screen did.

CCC(=O)NNC(=S)NC(=O)c1ccc(C)cc1	none
Cc1ccc(-n2ncc(C(=O)Nc3cc(Cl)ccc3Cl)c2C2CCNCC2)cc1	ROMK primary -6.2 | ROMK hit retest 0.058
COCc1cc(C)nc(SCC(=O)Oc2ccccc2)c1C#N	none
Oc1ccccc1/C=N/Nc1cc(N2CCCC2)nc(N2CCCC2)n1	none (no result: ROMK primary)
CCCCNC(=O)c1cccc2c(=O)c(C)c(-c3ccccc3)oc12	none (no result: ROMK primary)
CC1CC(C)CN(C(=O)c2ccncc2)C1 (configuration not stated)	none (no result: Calb biofilm kill)
COCc1cc(C)nc(SCC(=O)c2ccc(O)c(O)c2)c1C#N	ROMK primary 1.7 (no result: Calb biofilm kill) | ROMK hit retest inactive
CCOC(=O)c1c(CSCc2ccccc2)oc2ccc(O)c(CN(C)C)c12	none (no result: ROMK primary) | ROMK hit retest 0.061
COc1ccc(NC(=O)c2ccc(-c3ccccc3Cl)o2)cc1	none
O=c1cc(CO)[nH]cc1OCc1ccccc1	none (no result: ROMK primary)
O=C(CCS(=O)(=O)c1ccccc1)Nc1cccc2c1C(=O)NC2=O	none
CCOc1ccccc1NC(=O)NC(=O)N(C)S(=O)(=O)c1ccc(C)cc1	none
O=C(Cn1c2ccccc2c2nc3n(c(=O)c21)CCS3)Nc1ccccc1C(F)(F)F	ROMK primary -3.2 | ROMK hit retest 0.0685
Cc1cc(N2CCCC2)ccc1/C=C1\NC(=S)N(C)C1=O	ROMK primary -3.16 | ROMK hit retest 0.025
O=C(NCc1cccs1)C1CCN(c2ccc(S(=O)(=O)N3CCOCC3)cc2Cl)CC1	ROMK primary 2.9 (no result: Calb biofilm kill) | ROMK hit retest inactive
NC(=O)[C@@H]1CC2(CC(c3cccc(NC(=O)[C@@H]4CCC(=O)N4)c3)=NO2)CN1C(=O)Cc1ccc([N+](=O)[O-])cc1 (some centres not stated)	none (no result: ROMK primary)
Cc1nc([N+](=O)[O-])c(Sc2nc3ccccc3n2C)n1Cc1ccccc1	ROMK primary -2.97 | ROMK hit retest 0.0557
CNc1nc(NC#N)nc(SC)n1	none
CNc1ccccc1C(=O)OCC(C)=O	none
CC(=O)N/N=C/c1cc(C)n(-c2ccc(Br)cc2)c1C	none (no result: ROMK primary)
O=C(c1cccc2ccccc12)N1CCN(CC2CC=CCC2)CC1 (configuration not stated)	ROMK primary -2.6 (no result: Calb biofilm kill) | ROMK hit retest 0.059
CCCSC(=S)c1c(C)[nH]n(-c2ccccc2)c1=O	none (no result: ROMK primary) | ROMK hit retest 0.12
N#C/C(C(N)=O)=C1/CCc2ccccc2N1	ROMK primary 4.74 (no result: Calb biofilm kill) | ROMK hit retest inactive
COc1ccc(CC(=O)N2CCC(c3ccccc3)C2)cc1 (configuration not stated)	none
Cc1ccc(NC(=O)CSc2nnc(-c3ccncc3)o2)cc1C	none
CC1C/C(=C/c2ccncc2)C(=O)/C(=C/c2ccncc2)C1 (configuration not stated)	ROMK primary -1.8 | ROMK hit retest 0.0501
Cc1ccc(OC(=S)Nc2ccc(O)cc2)cc1	ROMK primary -5.13 | ROMK hit retest 0.0428
Cc1ccc(Sc2ccc(CN3CCCCC3)cc2[N+](=O)[O-])cc1	none
Cc1nc2ccc(S(=O)(=O)NCC(=O)N(C)Cc3ccccc3)cc2s1	none
N#Cc1cc(C(=O)c2cc(Cl)ccc2O)cn(-c2ccccc2)c1=O	none
CNC(=S)N/N=C/c1ccc(-c2cc([N+](=O)[O-])ccc2Cl)o1	none
CCCCC(CC)CNC(=O)C(Cc1ccccc1)NS(=O)(=O)c1ccc2c(c1)CCC(=O)N2 (configuration not stated)	none
S=C(NCCc1ccccc1)Nc1ccc(Br)cc1	none (no result: ROMK primary)
CC(CCc1ccccc1)NC(=O)CN1CCN(c2ccccc2)CC1 (configuration not stated)	ROMK primary -2.9 | ROMK hit retest 0.061
Cc1ccccc1NS(=O)(=O)c1ccc(Cl)cc1	none
COc1ccc(NC(=O)c2ccccc2NS(=O)(=O)c2ccc(C)cc2)c([N+](=O)[O-])c1	none
Oc1[nH]c2ccccc2c1N=Nc1ccccc1	none (no result: ROMK primary) | ROMK hit retest 0.0679
O=C(COc1ccccc1)NC1CCSC1=O (configuration not stated)	none
COc1cc(/C=C2\CC/C(=C\c3ccc(OCCO)c(OC)c3)C2=O)ccc1OCCO	ROMK primary -2.37 | ROMK hit retest inconclusive
O=C(NCCc1ccccc1F)C1CCCN1S(=O)(=O)c1ccc2ccccc2c1 (configuration not stated)	ROMK primary -3.5 | ROMK hit retest 0.056
CC(C)(C)n1ncc2c(=O)n(CC(=O)OCc3ccccc3)cnc21	none (no result: Calb biofilm kill)
CCN(CC(=O)Nc1ccc(C(=O)Nc2ccc(OC)cc2)cc1)Cc1nc2ccccc2c(=O)[nH]1	none (no result: ROMK primary)
CC(C(=O)Nc1ccc(S(=O)(=O)N2CCCCC2)cc1)N1CCN(c2ccccn2)CC1 (configuration not stated)	none
OCCCc1nc2ccccc2n1CCOc1ccccc1	ROMK primary -2.89 (no result: Calb biofilm kill) | ROMK hit retest 0.0672
O=C(Nc1ccc(F)cc1)/C(=C1/CCCCCN1)[N+](=O)[O-]	none (no result: ROMK primary)
O=c1c2cc(Cl)ccc2[nH]c(=S)n1Cc1cccs1	none
Fc1ccc(-n2cc(CNCCc3cccnc3)c(-c3ccccc3Cl)n2)cc1	none
